Publication PMC5147053 (Drugs in Context, 2016)

How the values were obtained:
[1] = Safety assessment: treatment-emergent adverse events; assay type: in vivo, human
Method in brief: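 Patients with advanced or metastatic cancer took single 150 mg oral doses of the test compound in a 3-period crossover: high-shear wet granulation, roller-compaction dry-milled and slurry-milled formulations, with washouts of 48 h to 5 days. Safety monitoring covered AEs, SAEs, physical exams, vital signs, lab tests and concomitant medications. TEAEs were graded by CTCAE v3.0 for all patients dosed at least once.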

[2] = oral; cited from earlier work
[3] = single 150 mg dose, N=14, regardless of causality

Cc1cccc(-c2nn3c(c2-c2ccnc4ccc(C(N)=O)cc24)CCC3)n1 [Galunisertib]
SAEs or deaths during the study ([1]; 14 patients, any formulation): no SAEs or deaths | Study discontinuations due to TEAEs ([1]; 14 patients, any formulation): no study discontinuations | TEAEs determined to be related to galunisertib by the investigator ([1]; 14 patients, any formulation): None | Number of patients reporting TEAEs regardless of causality ([1]; of 14 patients, any formulation, single 150 mg doses): Five | Number of patients with TEAE Convulsion (Grade 1) [1, 3]: 1 | Number of patients with TEAE Dizziness (Grade 1) [1, 3]: 1 | Number of patients with TEAE Hyperglycemia (Grade 1) [1, 3]: 1 | Number of patients with TEAE Lymphopenia (Grade 3) [1, 3]: 2 | Number of patients with TEAE Pyrexia (Grade 1) [1, 3]: 1 | Number of patients with TEAE Vulvovaginitis (Grade 1) [1, 3]: 1 | Mean terminal half-life [2]: 8 h | Time of peak plasma concentrations following administration [2]: 0.5 to 2 h
